# Compounds with a hit are over-represented: about 2.3% of the library has one in this group of screens.
# MC4R antagonist – antagonists of human melanocortin 4 receptor (MC4R). P32245. MC4R-expressing cells, MTII-stimulated cAMP, LANCE TR-FRET. inhibition, % at 6.5 µM. actives 0.48% (n = 360,000). AID 540295;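 active means inhibition above its plate's cutoff, the mean of tested wells on that plate plus 3 SD, cut at about 29% in these data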;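 further: 0% = Melanotan II alone and 100% = Melanotan II plus saturating MCL0020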
#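 Material – human MC4R-expressing U2OS cells · Repeats – no replicates · Detection – TR-FRET with Eu-cAMP and labeled anti-cAMP, 671 nm · Times – compound 30 min, challenge 1 h, detection 1 h · Compound – single nominal compound dose of 6.5 µM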
# MsrA act – activators of bovine methionine sulfoxide reductase A | purified bovine MsrA, absorbance read-out | activation, % at 10.6 µM | actives 0.3% (n = 360,000); in the data active means activation above about 7.5%;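 further: 0% = vehicle and 100% = reference activator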
# MC4R ag barr – activates human MC4R beta-arrestin recruitment. U2OS MC4R beta-arrestin complementation, luminescence; percent of melanotan II response, DMSO zero. P32245. activation, % at 8.9 µM. actives 0.98% (n = 360,000);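 active means activation above a per-plate cutoff, the mean activation of sample wells on that plate plus 3 SD, cut at about 8% in these data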
# MsrA inhibitor – inhibitors of bovine MsrA. purified bovine MsrA, absorbance read-out. inhibition, % at 15.5 µM. actives 0.75% (n = 360,000). AID 651718; in the data active means inhibition above about 4.5%;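 further: 0% = vehicle wells with enzyme and 100% = reference inhibitor wells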
# MC4R barr conf – human MC4R beta-arrestin agonism confirmation | shares compounds with MC4R ag barr | U2OS MC4R beta-arrestin recruitment, luminescence; scaled DMSO 0%, Melanotan II 100% | activation, % at 8.9 µM | actives 31% (n = 2,400);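 active means mean activation across replicates above the hit cutoff set in the earlier primary screen, cut at about 8% in these data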
# MOR DOR agonist – counter-screen for MC4R agonists: agonists of mu-delta opioid heterodimer. activation, % at 9.2 µM. shares compounds with MC4R ag barr. U2OS PathHunter beta-arrestin, beta-gal luminescence; percent of deltorphin B response, DMSO zero. actives 5.8% (n = 2,400);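 active means mean activation across replicates exceeds the hit threshold derived in the earlier primary screen, cut at about 18% in these data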;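 further: 100% = deltorphin B at 0.9 µM final and 0% = DMSO alone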
# Target sequence (P35372 whole entry, looked up): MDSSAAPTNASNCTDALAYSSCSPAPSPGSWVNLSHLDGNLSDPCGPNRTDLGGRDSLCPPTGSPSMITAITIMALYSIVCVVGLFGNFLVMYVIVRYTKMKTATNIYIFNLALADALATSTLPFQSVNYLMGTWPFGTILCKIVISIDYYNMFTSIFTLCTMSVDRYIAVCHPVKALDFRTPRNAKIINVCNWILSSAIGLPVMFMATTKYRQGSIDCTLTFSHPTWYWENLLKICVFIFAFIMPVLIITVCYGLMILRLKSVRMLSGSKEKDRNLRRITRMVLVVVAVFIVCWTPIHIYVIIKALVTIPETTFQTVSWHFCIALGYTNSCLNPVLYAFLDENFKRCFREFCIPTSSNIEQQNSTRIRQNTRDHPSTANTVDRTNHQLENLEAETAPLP
# Target sequence (P41143 whole entry, looked up): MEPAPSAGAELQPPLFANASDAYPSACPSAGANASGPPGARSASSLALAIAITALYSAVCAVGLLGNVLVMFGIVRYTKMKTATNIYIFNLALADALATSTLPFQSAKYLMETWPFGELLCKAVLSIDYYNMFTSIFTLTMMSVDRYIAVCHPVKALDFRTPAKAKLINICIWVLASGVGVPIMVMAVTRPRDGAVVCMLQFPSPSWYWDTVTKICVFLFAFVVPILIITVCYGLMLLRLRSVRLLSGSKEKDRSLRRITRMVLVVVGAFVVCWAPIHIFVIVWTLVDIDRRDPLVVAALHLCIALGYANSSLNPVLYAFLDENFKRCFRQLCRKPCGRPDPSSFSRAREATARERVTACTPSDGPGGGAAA
# Starred values were filed as active, the others as inactive; . = no result given.
SMILES,MC4R antagonist,MsrA act,MC4R ag barr,MsrA inhibitor,MC4R barr conf,MOR DOR agonist
COc1ccc(/C(C)=N/OCC(=O)N=Nc2c(O)[nH]c3ccccc23)cc1,8,-3,14*,0,11*,3
Cn1c(CCCNC(=O)c2cccs2)nc2ccccc21,-3,-3,-3,0,.,.
Cc1cccc2nc(-c3ccccc3)c(-c3ccc(CN4CCC(c5nc6ccccc6[nH]5)CC4)cc3)nc12,.,.,.,1,.,.
O=C(O)c1cccc(Cn2cc(Br)cn2)c1,-2,-5,-1,0,.,.
Nc1c(C(=O)NCCc2ccccc2)nnn1Cc1ccc(Cl)cc1,-6,0,0,0,.,.
CN(CC(=O)Nc1c(F)cccc1F)Cc1cccs1,4,2,1,2,.,.
O=C(c1ccccc1)c1ccc2c(c1)OCCOCCOCCOCCO2,18,-1,1,0,.,.
Cc1onc(-c2c(F)cccc2Cl)c1C(=O)OCC(=O)NCc1ccco1,6,-1,-2,0,.,.
COc1ccccc1-c1cc(NC(C)=O)c2ncc(-c3ccccc3)n2c1,13,-6,16*,0,18*,3
Cc1sc2nc(SCC(=O)Nc3ccccc3F)[nH]c(=O)c2c1C,-2,-3,12*,-1,2,4
Cc1ccccc1-c1nc(-c2ccc(NC(=O)c3ccc(Br)o3)cc2)no1,5,-9,30*,0,21*,4
COc1cccc(Nc2nc(C(N)CCc3ccccc3)cs2)n1 (stereo unspecified),-22,-5,16*,-1,12*,13
COc1ccc(-c2nn(-c3ccccc3)cc2/C=C/C(=O)OCC(=O)Nc2ccc(C#N)cc2)cc1,3,-2,10*,.,-1,4
COc1ccccc1-c1n[nH]c(=S)o1,21,1,-2,2,.,.
Cc1ccc(N2CC(C(=O)Nc3ccc(S(=O)(=O)N4CCOCC4)cc3)CC2=O)cc1 (stereo unspecified),10,-2,-1,0,.,.
COc1cc(OC)cc(C(=O)Nc2cccc3ccccc23)c1,1,-4,-1,-1,.,.
COc1ccc(CNC(=S)Nc2ccc(-c3ccccc3)cc2)cc1,-4,-10,13*,-2,4,8
O=c1nc(-c2ccccc2)n(-c2ccc(Cl)cc2)[nH]1,12,-4,0,0,.,.
CCn1c(=O)c2cc(C(=O)Nc3ccccc3OC)sc2c2ccccc21,-11,-8,1,1,.,.
Cc1cc(-c2ccc([N+](=O)[O-])cc2)nc2ccccc12,0,-4,-3,1,.,.
CCOc1cc(N2CCOCC2)c(OCC)cc1NC(=O)c1cc(-c2ccco2)nc2ccccc12,13,0,14*,-1,9.2*,15
CC(=O)Nc1cccc(-c2cc(NC(C)=O)c3ncc(-c4ccc(F)cc4)n3c2)c1,5,-7,17*,0,11*,1
Cn1c(=O)c(C(=O)NNC(=O)c2cccc(Cl)c2)c(O)c2ccccc21,7,-4,9.8*,0,2,6
CCCN(CCC)Cc1c(C(=O)N/N=C/c2ccc(C)o2)nnn1-c1nonc1N,6,-2,13*,1,3,14
OC(CNCCc1ccc(Cl)cc1)COc1ccc2ccccc2c1 (stereo unspecified),-4,-9,20*,0,15*,5
SMILES,MC4R antagonist,MsrA act,MC4R ag barr,MsrA inhibitor,MC4R barr conf,MOR DOR agonist
O=C(COC(=O)c1ccc2c(c1)C(=O)N(CCc1ccccc1)C2=O)Nc1ccc(OC(F)F)cc1,11,1,13*,-1,10*,6
O=C(N/N=C\c1ccccc1F)c1ccc(-c2ccccc2)cc1,0,-2,16*,1,6,9
C=C(C)c1cccc(C(C)(C)NC(=O)N(Cc2ccccc2)Cc2ccco2)c1,1,5,17*,0,-1,5
COc1ccc(C)cc1NC(=O)COC(=O)c1ccc2c(c1)OCCO2,1,0,10*,-1,-2,17
O=C(Nc1ccc(C(=O)O)cc1)/C(=C\c1ccco1)NC(=O)c1ccccc1Cl,-8,-6,2,2,.,.
CCO[C@@H]1OC(C(=O)NC2CC2)=C[C@H](c2c[nH]c3ccccc23)[C@H]1CCCO,5,-2,-2,0,.,.
O=C(COc1ccc(-n2cnnn2)cc1)Nc1cc(Cl)cc(Cl)c1,0,-14,17*,0,5,8
CC1CC(C)CN(C(=O)Cn2nnc(-c3ccc(Br)cc3)n2)C1 (stereo unspecified),1,-4,2,0,.,.
Cc1ccc(C(=O)/C=C/c2cn(CN3CCN(C)CC3)c3ccccc23)cc1,9,-1,1,2,.,.
Oc1oc(-c2ccccc2Br)nc1C=Nc1ccc(Br)cn1,2,0,21*,-1,10*,3
O=C1CC(SC(=Nc2ccccc2)Nc2ccccc2)C(=O)N1c1ccc(Cl)c(Cl)c1 (stereo unspecified),5,-5,9.7*,2,4,5
O=C(NC1CCCCC1)NS(=O)(=O)c1ccc2c(c1)CCC2,5,-1,-2,0,.,.
N#Cc1ccc(-c2cccnc2)nc1SCc1ccc(Cl)cc1Cl,-14,-4,18*,1,6,4
O=C(Nc1ccc(N2CCCC2)c(Cl)c1)c1ccc([N+](=O)[O-])cc1,3,-1,21*,-1,6,9
COc1ccc(/C=N/NC(=O)c2ccc(COc3ccccc3Cl)o2)c(OC)c1C,-3,-2,17*,0,18*,10
COc1cc(/C=N/Nc2nc(Nc3ccccc3)nc(-n3nc(C)cc3C)n2)cc(OC)c1OC,21,-2,-3,2,.,.
O=c1c(-c2ccccc2)c(O)c2c(n1-c1ccccc1)CCCC2,3,-2,-1,2,.,.
CCOc1ccc(NC(=O)CC(c2ccccc2)c2ccc(F)cc2)cc1 (stereo unspecified),4,4,17*,1,0,6
O=C(Cn1nnc(-c2ccccc2NC(=O)c2ccccc2F)n1)NCc1ccco1,23,-3,0,0,.,.
O=C(/C(=N/N=C/c1ccc(O)c(O)c1)c1ccccc1)c1ccccc1,17,-4,10*,1,3,11
NC(CCc1ccccc1)c1csc(Nc2nncc3ccccc23)n1 (stereo unspecified),4,-4,16*,0,12*,9
Cc1cc(N2CCN(c3nc(-c4ccc([N+](=O)[O-])cc4)cs3)CC2)c2ccccc2n1,12,-3,19*,-2,11*,7
COc1ccc2nc(NC(=O)c3ccc(F)cc3)sc2c1,0,-4,13*,-1,-1,4

# Bioassay records (PubChem BioAssay)
